Key:
[1] = system: BxPC-3 [αvβ6(+)] cells; assay: Cell binding and internalization, BxPC-3 cells; type: cell-based; conditions: 60 min; n = 4; mean ± SD
Method in brief: (§1)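 Tubes were pretreated with non-fat milk (0.5 % w/v in PBS). DX3puro cells were kept in DMEM with puromycin (2 μg/ml); BxPC-3 cells were kept in RPMI. Both media had 10 % heat-inactivated FBS and 1 % PSG, at 37 °C and 5 % CO2. Integrin expression was checked by flow cytometry beforehand. Radiotracer binding and internalization ran 60 min (n = 4) and are reported as fraction of total radioactivity.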

[2] = Biodistribution in mice bearing paired DX3puroβ6/DX3puro xenograft tumors; type: in vivo; conditions: female, athymic nude, mouse, iv, 0.175 nmol per injection, total radioactivity; for tissue uptake at 1 h: 1 h p.i.
Method in brief: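 Female athymic nude mice carried 3 × 10^6 DX3puro and 3 × 10^6 DX3puroβ6 cells s.c. in DMEM on opposite flanks; studies began at ~0.5 cm tumor diameter. Radiotracer at 1.5–3.3 MBq/animal was given i.v. via tail vein under isoflurane, with mass held at 0.175 nmol by adding nonradioactive peptide. Tissues were taken at 1, 2, 4 or 2, 4, 6 h p.i. (n = 3–4), rinsed and γ-counted; results are decay-corrected % ID/g.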

[3] = PET imaging, radioactivity remaining in the body; type: in vivo, mouse; conditions: 4 h p.i., i.v., PET imaging studies, tumor-bearing mice, n = 4; mean ± SD
Method in brief: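 Mice bearing xenografts (paired DX3puroβ6/DX3puro or BxPC-3) received 5–7 MBq radiotracer i.v. via tail vein, with mass held at 0.175 nmol (7 nmol/kg for a 25-g mouse). Two mice per scan lay prone under 1.5–2.0 % isoflurane (n = 4/radiotracer). Static PET scans: 15 min at 1, 2, 4 h and 30 min at 6 h p.i., plus CT. Body-retained radioactivity was decay corrected.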

[4] = system: DX3puro [αvβ6(−)] cells; assay: Cell binding and internalization, DX3puro cells; type: cell-based; conditions: 60 min; n = 4
Method in brief: as §1

[5] = Serum stability, human serum; type: in vitro ADME
Method in brief: (§2)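 Formulated radiotracer (12.5–25 μl, 2–6 MBq) was added to 0.5 ml of either human or mouse serum and incubated at 37 °C in a sealed tube. At each time point an aliquot was withdrawn and serum proteins were precipitated. The supernatant was analysed by HPLC for intact radiotracer.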

[6] = Serum stability, mouse serum; type: in vitro ADME
Method in brief: as §2

With `CC(C)C[C@H](NC(=O)[C@H](CC(=O)O)NC(=O)CNC(=O)[C@H](CCCNC(=N)N)NC(=O)[C@H](CC(C)C)NC(=O)[C@H](CC(N)=O)NC(=O)[C@@H]1CCCN1C(=O)[C@@H](NC(=O)[C@H](C)NC(=O)[C@H](CC(N)=O)NC(=O)CCOCCOCCOCCOCCOCCOCCOCCOCCOCCOCCOCCOCCOCCOCCOCCOCCOCCOCCOCCOCCOCCOCCOCCOCCOCCOCCOCCOCCNC(=O)CN1CCN(CC(=O)O)CCN(CC(=O)O)CC1)C(C)C)C(=O)N[C@@H](CCC(N)=O)C(=O)N[C@H](C(=O)N[C@@H](CC(C)C)C(=O)N[C@@H](C)C(=O)N[C@@H](CCC(N)=O)C(=O)N[C@@H](CCCNC(=N)N)C(=O)N[C@H](C(=O)N[C@@H](C)C(=O)N[C@@H](CCCNC(=N)N)C(=O)N[C@H](C(=O)NCCOCCOCCOCCOCCOCCOCCOCCOCCOCCOCCOCCOCCOCCOCCOCCOCCOCCOCCOCCOCCOCCOCCOCCOCCOCCOCCOCCOCCC(N)=O)[C@@H](C)O)C(C)C)C(C)C` [[^18F]AlF 1, [^18F]AlF NOTA-αvβ6-BP] the “binding to BxPC-3 cells (of total radioactivity)” value [1] was 45.1 ± 0.7%, the “internalization into BxPC-3 cells (of total radioactivity)” value [1] was 31.5 ± 1.3% and the tissue uptake ([2]; DX3puro tumor, uptake in DX3puro tumor, all time points (1, 2, 4 h p.i.)) was ≤ 0.3 %ID/g. For the same compound, the tissue uptake at 1 h ([2]; DX3puroβ6 tumor, uptake in DX3puroβ6 tumor, n = 3–4, mean ± SD) was 2.2 ± 0.5 %ID/g, the tissue uptake at 4 h ([2]; DX3puroβ6 tumor, uptake in DX3puroβ6 tumor, 4 h p.i., n = 3–4, mean ± SD) was 3 ± 0.7 %ID/g and the tissue uptake at 1 h ([2]; blood, blood radioactivity, DX3puroβ6/DX3puro model) was ≤ 0.1 %ID/g. The “injected radioactivity remaining in the body (decay corrected)” value [3] was 21.7 ± 3.4%, the “binding to DX3puro cells (of total radioactivity)” value [4] was ≤ 1.2% and the “internalization into DX3puro cells (of total radioactivity)” value [4] was ≤ 0.5%. For the same compound, the remaining at 2 h [5] was ≥ 97% and the remaining at 2 h [6] was 67%.

— paper PMC7647958 (Molecular imaging and biology, 2020)
